Reference: ChEMBL document CHEMBL3860041, “Synthesis, biological evaluation and molecular modeling study of some new methoxylated 2-benzylthio-quinazoline-4(3H)-ones as nonclassical antifolates” (Bioorg Med Chem Lett, 2016)

Columns and labels:
[1] = Growth inhibition of human CNS cancer cells after 48 hrs by SRB assay; assay type: functional; details: Cancer cell lines
Outline: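 Five-log dose range against NCI tumor cell lines, monitoring GI50, TGI and LC50 for each cell line; MG-MID values derived across the panel; 5-fluorouracil positive control.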

[2] = Growth inhibition of human NCI-H23 cells at 10 uM after 48 hrs by SRB assay relative to control; assay type: functional; details: NCI-H23, 48 h, read-out: GI
Outline: (§1)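 NCI 60-cell-line panel, nine tumor subpanels; compounds tested at a single dose of 10 μM in the primary screen.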

[3] = Growth inhibition of human M14 cells at 10 uM after 48 hrs by SRB assay relative to control; assay type: functional; details: M14, 48 h, read-out: GI; outline: as §1
[4] = Growth inhibition of human SF268 cells at 10 uM after 48 hrs by SRB assay relative to control; assay type: functional; details: SF-268, 48 h, read-out: GI; outline: as §1
[5] = Growth inhibition of human ovarian cancer cells after 48 hrs by SRB assay; assay type: functional; details: Cancer cell lines
Outline: (§2)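 Follow-up NCI panel testing over a 5-log dose range for each cell line. GI50, TGI and LC50 were monitored, with 5-fluorouracil run as the positive control. Values are grouped by tumour subpanel.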

[6] = Growth inhibition of human KM12 cells at 10 uM after 48 hrs by SRB assay relative to control; assay type: functional; details: KM12, 48 h, read-out: GI; outline: as §1
[7] = system: Leukemia cell; assay: Potency index, ratio of 5-fluorouracil GI50 to compound GI50 for human leukemia cells; assay type: functional
Outline: (§3)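 GI50 for each cell line came from NCI panel testing over a 5-log dose range, with 5-fluorouracil tested alongside as the reference drug. The index relates the 5-fluorouracil GI50 to the compound GI50 within each tumour subpanel.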

[8] = Growth inhibition of human HOP62 cells at 10 uM after 48 hrs by SRB assay relative to control; assay type: functional; details: HOP-62, 48 h, read-out: GI; outline: as §1
[9] = Growth inhibition of human SW620 cells at 10 uM after 48 hrs by SRB assay relative to control; assay type: functional; details: SW-620, 48 h, read-out: GI
Outline: (§4)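 Primary screen across the full NCI 60 human tumour cell line panel, which covers nine tumour subpanels. A single dose of 10 μM was applied to each line, and growth was recorded for each cell line.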

[10] = system: Cancer cell lines; assay: Potency index, ratio of 5-fluorouracil GI50 to compound GI50 for human CNS cancer cells; assay type: functional; outline: as §3
[11] = Growth inhibition of human SR cells at 10 uM after 48 hrs by SRB assay relative to control; assay type: functional; details: read-out: GI; outline: as §4
[12] = Growth inhibition of human MCF7 cells at 10 uM after 48 hrs by SRB assay relative to control; assay type: functional; details: MCF7, 48 h, read-out: GI; outline: as §1
[13] = system: Melanoma cell; assay: Potency index, ratio of 5-fluorouracil GI50 to compound GI50 for human melanoma cells; assay type: functional; outline: as §3
[14] = system: Cancer cell lines; assay: Potency index, ratio of 5-fluorouracil GI50 to compound GI50 for human ovarian cancer cells; assay type: functional; outline: as §3
[15] = Growth inhibition of human Caki1 cells at 10 uM after 48 hrs by SRB assay relative to control; assay type: functional; details: CAKI-1, 48 h, read-out: GI; outline: as §1
[16] = Growth inhibition of human HL-60(TB) cells at 10 uM after 48 hrs by SRB assay relative to control; assay type: functional; details: HL-60, 48 h, read-out: GI
Outline: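 NCI disease-oriented human tumour cell line screen: primary single-dose assay at 10 μM across the full 60-cell-line panel spanning nine tumour subpanels.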

[17] = Growth inhibition of human MDA-MB-231 cells at 10 uM after 48 hrs by SRB assay relative to control; assay type: functional; details: MDA-MB-231, 48 h, read-out: GI; outline: as §1
[18] = Growth inhibition of human SF295 cells at 10 uM after 48 hrs by SRB assay relative to control; assay type: functional; details: SF-295, 48 h, read-out: GI; outline: as §1
[19] = Growth inhibition of human UACC257 cells at 10 uM after 48 hrs by SRB assay relative to control; assay type: functional; details: UACC-257, 48 h, read-out: GI; outline: as §4
[20] = target: T1, Dihydrofolate reductase (Bos taurus, UniProt P00376); assay: Inhibition of bovine liver DHFR preincubated for 2 mins followed by addition of FH2 as substrate and NADPH
T1 sequence (P00376 whole entry): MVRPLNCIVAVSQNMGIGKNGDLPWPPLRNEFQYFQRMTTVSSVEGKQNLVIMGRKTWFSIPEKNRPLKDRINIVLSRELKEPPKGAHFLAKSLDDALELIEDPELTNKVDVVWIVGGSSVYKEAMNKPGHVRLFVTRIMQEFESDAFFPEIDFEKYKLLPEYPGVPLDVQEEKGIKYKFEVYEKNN

[21] = Growth inhibition of human NCI/ADR-RES cells at 10 uM after 48 hrs by SRB assay relative to control; assay type: functional; details: read-out: GI; outline: as §1
[22] = Growth inhibition of human SKOV3 cells at 10 uM after 48 hrs by SRB assay relative to control; assay type: functional; details: SK-OV-3, 48 h, read-out: GI; outline: as §4
[23] = Growth inhibition of human HOP92 cells at 10 uM after 48 hrs by SRB assay relative to control; assay type: functional; details: HOP-92, 48 h, read-out: GI; outline: as §1
[24] = Growth inhibition of human A498 cells at 10 uM after 48 hrs by SRB assay relative to control; assay type: functional; details: A498, 48 h, read-out: GI; outline: as §1
[25] = system: Cancer cell lines; assay: Potency index, ratio of 5-fluorouracil GI50 to compound GI50 for human breast cancer cells; assay type: functional; outline: as §3
[26] = Growth inhibition of human renal cancer cells after 48 hrs by SRB assay; assay type: functional; details: Cancer cell lines; outline: as §2
[27] = Growth inhibition of human leukemia cells after 48 hrs by SRB assay; assay type: functional; details: Leukemia cell; for CC50: read-out: LC50 (the source's name); outline: as §2
[28] = Growth inhibition of human BT549 cells at 10 uM after 48 hrs by SRB assay relative to control; assay type: functional; details: BT-549, 48 h, read-out: GI; outline: as §1
[29] = system: Cancer cell lines; assay: Potency index, ratio of 5-fluorouracil GI50 to compound GI50 for human renal cancer cells; assay type: functional; outline: as §3
[30] = Growth inhibition of human PC3 cells at 10 uM after 48 hrs by SRB assay relative to control; assay type: functional; details: PC-3, 48 h, read-out: GI; outline: as §1
[31] = Growth inhibition of human RXF393 cells at 10 uM after 48 hrs by SRB assay relative to control; assay type: functional; details: RXF 393, 48 h, read-out: GI; outline: as §1

Work on `COc1cc(CSc2nc3ccc(C)cc3c(=O)n2Cc2ccccc2)cc(OC)c1OC` yielded a GI50 [1] of 3.5 µM, an LC50 (lethal concentration, 50% net cell kill) [1] of 81.9 µM and a TGI [1] of 46.7 µM. It also gave an inhibition of growth at 10 µM [2] of 78.7%, an inhibition of growth at 10 µM [3] of 64.4% and an inhibition of growth at 10 µM [4] of 48.5%. For the same molecule, the GI50 [5] was 3.3 µM, the LC50 (50% lethal concentration) [5] was 92.7 µM and the TGI [5] was 57.6 µM. The inhibition of growth at 10 µM [6] was 74.7%, the RatioGI50 [7] was 10 and the inhibition of growth at 10 µM [8] was 60%. It also gave an inhibition of growth at 10 µM [9] of 74.2%, a RatioGI50 [10] of 10 and an inhibition of growth at 10 µM [11] of 82%. For the same molecule, the inhibition of growth at 10 µM [12] was 82%, the RatioGI50 [13] was 10 and the RatioGI50 [14] was 10. It also gave an inhibition of growth at 10 µM [15] of 71.3%, an inhibition of growth at 10 µM [16] of 83% and an inhibition of growth at 10 µM [17] of 55.6%. For the same molecule, the inhibition of growth at 10 µM [18] was 69%, the inhibition of growth at 10 µM [19] was 52.6% and the IC50 [20] was 1 µM. It also gave an inhibition of growth at 10 µM [21] of 87.3%, an inhibition of growth at 10 µM [22] of 76.1% and an inhibition of growth at 10 µM [23] of 43.4%. It also gave an inhibition of growth at 10 µM [24] of 93%, a RatioGI50 [25] of 10 and a GI50 [26] of 4.3 µM. For the same molecule, the LC50 [26] was 97.9 µM, the TGI [26] was 61.4 µM and the GI50 [27] was 2.4 µM. The TGI [27] was 85.2 µM, the CC50 [27] was > 100 µM and the inhibition of growth at 10 µM [28] was 65.2%. For the same molecule, the RatioGI50 [29] was 10 and the inhibition of growth at 10 µM [30] was 54.1%.

In the case of `COc1cc(CSc2nc3ccc(Cl)cc3c(=O)n2Cc2ccccc2)cc(OC)c1OC`, the GI50 [1] is reported as 4.2 µM, the LC50 (lethal concentration, 50% net cell kill) [1] is reported as 81.8 µM and the TGI [1] is reported as 49.8 µM. For the same molecule, the inhibition of growth at 10 µM [2] was 74.9%, the inhibition of growth at 10 µM [3] was 64.7% and the inhibition of growth at 10 µM [4] was 59.1%. For the same molecule, the GI50 [5] was 5.2 µM, the LC50 (50% lethal concentration) [5] was > 100 µM and the TGI [5] was 75.6 µM. For the same molecule, the inhibition of growth at 10 µM [6] was 76.4%, the RatioGI50 [7] was 2 - 10 and the inhibition of growth at 10 µM [8] was 62.3%. For the same molecule, the inhibition of growth at 10 µM [9] was 71.4%, the RatioGI50 [10] was 2 - 10 and the inhibition of growth at 10 µM [11] was 76.9%. For the same molecule, the inhibition of growth at 10 µM [12] was 85.7%, the RatioGI50 [13] was 2 - 10 and the RatioGI50 [14] was 2 - 10. The inhibition of growth at 10 µM [15] was 73.3%, the inhibition of growth at 10 µM [16] was 85.4% and the inhibition of growth at 10 µM [31] was 86.9%. The inhibition of growth at 10 µM [17] was 61.2%, the inhibition of growth at 10 µM [18] was 71.1% and the inhibition of growth at 10 µM [19] was 53.5%. The IC50 [20] was 4 µM, the inhibition of growth at 10 µM [21] was 86.1% and the inhibition of growth at 10 µM [22] was 75.7%. The inhibition of growth at 10 µM [23] was 28.7%, the inhibition of growth at 10 µM [24] was 76% and the RatioGI50 [25] was 2 - 10. It also gave a GI50 [26] of 4.4 µM, an LC50 [26] of 96.5 µM and a TGI [26] of 52.3 µM. The GI50 [27] was 3 µM, the TGI [27] was 87.9 µM and the CC50 [27] was > 100 µM. The inhibition of growth at 10 µM [28] was 78.3%, the RatioGI50 [29] was 2 - 10 and the inhibition of growth at 10 µM [30] was 44.9%.
